≈ marks a conversion by molar mass, not a printed value.
How the values were obtained:
[1] = system: Aspergillus fumisynnematus; experiment: Antimicrobial activity against Aspergillus fumisynnematus isolate CNM-CM-4063 obtained from bronchoalveolar aspirate of patient after 48 hrs by broth microdilution method; type: functional; conditions: isolate CNM-CM-4063, Lung
Procedure, shortened: (§1)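 CLSI M38-A broth microdilution with modifications: RPMI 1640 with L-glutamine, 2% glucose, buffered to pH 7 with 0.165 M MOPS. Inoculum of 1 × 10^5 to 5 × 10^5 CFU/ml from 3- to 5-day-old cultures. Incubated 35°C, 48 h, humid. Visual reading with a mirror. MIC is complete growth inhibition; echinocandin MEC is hyphal morphological alteration. Azoles 8 to 0.015 μg/ml; others 16 to 0.03 μg/ml.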

Aspergillus lentulus [2] = experiment: Antimicrobial activity against Aspergillus lentulus isolate CNM-CM-4370 obtained from sputum of patient after 48 hrs by broth microdilution method; type: functional; conditions: isolate CNM-CM-4370, 48 h; procedure, shortened: as §1
Aspergillus fumigatus = experiment: Antimicrobial activity against Aspergillus fumigatus ATCC 2004305 after 48 hrs by broth microdilution method; type: functional; conditions: ATCC 2004305, 48 h
[3] = system: Neosartorya pseudofischeri; experiment: Antimicrobial activity against Neosartorya pseudofischeri isolate CNM-CM-3769 obtained from sputum of patient after 48 hrs by broth microdilution method; type: functional; conditions: Aspergillus thermomutatus
Procedure, shortened: (§2)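 CLSI M38-A broth microdilution with modifications: RPMI 1640 with L-glutamine, MOPS-buffered to pH 7, plus 2% glucose. Inoculum 1 × 10^5 to 5 × 10^5 CFU/ml from 3–5-day cultures. Incubated at 35°C for 48 h, humid. Read visually with a mirror. MIC = complete growth inhibition; echinocandin MEC = altered hyphal morphology. QC strain A. fumigatus ATCC 2004305.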

Aspergillus viridinutans [4] = experiment: Antimicrobial activity against Aspergillus viridinutans isolate CNM-CM-3147 obtained from oropharyngeal exudate of patient after 48 hrs by broth microdilution method; type: functional; conditions: isolate CNM-CM-3147, 48 h; procedure, shortened: as §1
Aspergillus lentulus [5] = experiment: Antimicrobial activity against Aspergillus lentulus isolate CNM-CM-4420 obtained from nail of patient after 48 hrs by broth microdilution method; type: functional; conditions: isolate CNM-CM-4420, 48 h; procedure, shortened: as §1
[6] = system: Aspergillus fumigatiaffinis; experiment: Antimicrobial activity against Aspergillus fumigatiaffinis isolate CNM-CM-3227 obtained from bronchoalveolar lavage fluid of patient after 48 hrs by broth microdilution method; conditions: isolate CNM-CM-3227, Lung
Neosartorya hiratsukae [7] = experiment: Antimicrobial activity against Neosartorya hiratsukae isolate CNM-CM-3740 obtained from oropharyngeal exudate of patient after 48 hrs by broth microdilution method; type: functional; conditions: Aspergillus hiratsukae, isolate CNM-CM-3740, 48 h; procedure, shortened: as §1
Aspergillus lentulus [8] = experiment: Antimicrobial activity against Aspergillus lentulus isolate CNM-CM-3537 obtained from sputum of patient after 48 hrs by broth microdilution method; type: functional; conditions: isolate CNM-CM-3537, 48 h; procedure, shortened: as §1
Aspergillus lentulus [9] = experiment: Antimicrobial activity against Aspergillus lentulus isolate CNM-CM-3538 obtained from sputum of patient after 48 hrs by broth microdilution method; type: functional; conditions: isolate CNM-CM-3538, 48 h; procedure, shortened: as §1
Neosartorya hiratsukae [10] = experiment: Antimicrobial activity against Neosartorya hiratsukae isolate CNM-CM-3764 obtained from oropharyngeal exudate of patient after 48 hrs by broth microdilution method; type: functional; conditions: Aspergillus hiratsukae, isolate CNM-CM-3764, 48 h; procedure, shortened: as §1
Neosartorya hiratsukae [11] = experiment: Antimicrobial activity against Neosartorya hiratsukae isolate CNM-CM-3303 obtained from skin of patient after 48 hrs by broth microdilution method; type: functional; conditions: Aspergillus hiratsukae, isolate CNM-CM-3303, 48 h; procedure, shortened: as §1
Aspergillus lentulus [12] = experiment: Antimicrobial activity against Aspergillus lentulus isolate CNM-CM-3134 obtained from sputum of patient after 48 hrs by broth microdilution method; type: functional; conditions: isolate CNM-CM-3134, 48 h; procedure, shortened: as §1
Aspergillus viridinutans [13] = experiment: Antimicrobial activity against Aspergillus viridinutans isolate CNM-CM-4518 obtained from nail of patient after 48 hrs by broth microdilution method; type: functional; conditions: isolate CNM-CM-4518, 48 h; procedure, shortened: as §1
[14] = system: Aspergillus fumigatiaffinis; experiment: Antimicrobial activity against Aspergillus fumigatiaffinis isolate CNM-CM-2280 obtained from sputum of patient after 48 hrs by broth microdilution method; conditions: isolate CNM-CM-2280, 48 h
Aspergillus lentulus [15] = experiment: Antimicrobial activity against Aspergillus lentulus isolate CNM-CM-1290 obtained from sputum of patient after 48 hrs by broth microdilution method; type: functional; conditions: isolate CNM-CM-1290, 48 h; procedure, shortened: as §1
[16] = system: Neosartorya pseudofischeri; experiment: Antimicrobial activity against Neosartorya pseudofischeri isolate CNM-CM-4060 obtained from sputum of patient after 48 hrs by broth microdilution method; type: functional; conditions: Aspergillus thermomutatus; procedure, shortened: as §2
Aspergillus lentulus [17] = experiment: Antimicrobial activity against Aspergillus lentulus isolate CNM-CM-4415 obtained from sputum of patient after 48 hrs by broth microdilution method; type: functional; conditions: isolate CNM-CM-4415, 48 h; procedure, shortened: as §1
Aspergillus lentulus [18] = experiment: Antimicrobial activity against Aspergillus lentulus isolate CNM-CM-3599 obtained from sputum of patient after 48 hrs by broth microdilution method; type: functional; conditions: isolate CNM-CM-3599, 48 h; procedure, shortened: as §1
Aspergillus lentulus [19] = experiment: Antimicrobial activity against Aspergillus lentulus isolate CNM-CM-3364 obtained from bronchoalveolar lavage fluid of patient after 48 hrs by broth microdilution method; type: functional; conditions: isolate CNM-CM-3364, Lung; procedure, shortened: as §1
Aspergillus lentulus [20] = experiment: Antimicrobial activity against Aspergillus lentulus isolate CNM-CM-4330 obtained from sputum of patient after 48 hrs by broth microdilution method; type: functional; conditions: isolate CNM-CM-4330, 48 h; procedure, shortened: as §1
[21] = system: Neosartorya pseudofischeri; experiment: Antimicrobial activity against Neosartorya pseudofischeri isolate CNM-CM-3914 obtained from nail of patient after 48 hrs by broth microdilution method; type: functional; conditions: Aspergillus thermomutatus, isolate CNM-CM-3914, 48 h; procedure, shortened: as §2
[22] = system: Neosartorya pseudofischeri; experiment: Antimicrobial activity against Neosartorya pseudofischeri isolate CNM-CM-2270 obtained from sputum of patient after 48 hrs by broth microdilution method; type: functional; conditions: Aspergillus thermomutatus, isolate CNM-CM-2270, 48 h; procedure, shortened: as §2
Aspergillus lentulus [23] = experiment: Antimicrobial activity against Aspergillus lentulus isolate CNM-CM-4387 obtained from sputum of patient after 48 hrs by broth microdilution method; type: functional; conditions: isolate CNM-CM-4387, 48 h; procedure, shortened: as §1
Aspergillus lentulus [24] = experiment: Antimicrobial activity against Aspergillus lentulus isolate CNM-CM-4426 obtained from sputum of patient after 48 hrs by broth microdilution method; type: functional; conditions: isolate CNM-CM-4426, 48 h; procedure, shortened: as §1
Aspergillus lentulus [25] = experiment: Antimicrobial activity against Aspergillus lentulus isolate CNM-CM-4428 obtained from skin of patient after 48 hrs by broth microdilution method; type: functional; conditions: isolate CNM-CM-4428, 48 h; procedure, shortened: as §1
Neosartorya hiratsukae [26] = experiment: Antimicrobial activity against Neosartorya hiratsukae isolate CNM-CM-4328 obtained from cornea of patient after 48 hrs by broth microdilution method; type: functional; conditions: Aspergillus hiratsukae, isolate CNM-CM-4328, Cornea; procedure, shortened: as §1
Aspergillus lentulus [27] = experiment: Antimicrobial activity against Aspergillus lentulus isolate CNM-CM-3583 obtained from sputum of patient after 48 hrs by broth microdilution method; type: functional; conditions: isolate CNM-CM-3583, 48 h; procedure, shortened: as §1
Neosartorya hiratsukae [28] = experiment: Antimicrobial activity against Neosartorya hiratsukae isolate CNM-CM-3305 obtained from skin of patient after 48 hrs by broth microdilution method; type: functional; conditions: Aspergillus hiratsukae, isolate CNM-CM-3305, 48 h; procedure, shortened: as §1

SMILES | MIC [1] [µg/mL] | MIC (Aspergillus lentulus [2]) [µg/mL] | MIC (Aspergillus fumigatus) [µg/mL] | MIC [3] [µg/mL] | MIC (Aspergillus viridinutans [4]) [µg/mL] | MIC (Aspergillus lentulus [5]) [µg/mL] | MIC [6] [µg/mL] | MIC (Neosartorya hiratsukae [7]) [µg/mL] | MIC (Aspergillus lentulus [8]) [µg/mL] | MIC (Aspergillus lentulus [9]) [µg/mL] | MIC (Neosartorya hiratsukae [10]) [µg/mL] | MIC (Neosartorya hiratsukae [11]) [µg/mL] | MIC (Aspergillus lentulus [12]) [µg/mL] | MIC (Aspergillus viridinutans [13]) [µg/mL] | MIC [14] [µg/mL] | MIC (Aspergillus lentulus [15]) [µg/mL] | MIC [16] [µg/mL] | MIC (Aspergillus lentulus [17]) [µg/mL] | MIC (Aspergillus lentulus [18]) [µg/mL] | MIC (Aspergillus lentulus [19]) [µg/mL] | further results
C[C@@H](c1nc(-c2ccc(C#N)cc2)cs1)[C@](O)(Cn1cncn1)c1ccc(F)cc1F [RAVUCONAZOLE] | 0.83 (≈ 1.9 µM) | 5.33 (≈ 12.2 µM) | 0.25 (≈ 0.571 µM) | 2 (≈ 4.57 µM) | 5.66 (≈ 12.9 µM) | 4 (≈ 9.14 µM) | 5 (≈ 11.4 µM) | 0.66 (≈ 1.51 µM) | 3 (≈ 6.86 µM) | 7 (≈ 16 µM) | 1.33 (≈ 3.04 µM) | 0.375 (≈ 0.857 µM) | 6 (≈ 13.7 µM) | 4 (≈ 9.14 µM) | 6 (≈ 13.7 µM) | 3.5 (≈ 8 µM) | 3.33 (≈ 7.61 µM) | 4.66 (≈ 10.7 µM) | 2 (≈ 4.57 µM) | 5.6 (≈ 12.8 µM) | MIC (Aspergillus lentulus [20]): 1.5 µg/mL (≈ 3.43 µM); MIC [21]: 4 µg/mL (≈ 9.14 µM); MIC [22]: 3.5 µg/mL (≈ 8 µM); MIC (Aspergillus lentulus [23]): 3 µg/mL (≈ 6.86 µM); MIC (Aspergillus lentulus [24]): 5.33 µg/mL (≈ 12.2 µM); MIC (Aspergillus lentulus [25]): 5 µg/mL (≈ 11.4 µM); MIC (Neosartorya hiratsukae [26]): 0.5 µg/mL (≈ 1.14 µM); MIC (Aspergillus lentulus [27]): 2 µg/mL (≈ 4.57 µM); MIC (Neosartorya hiratsukae [28]): 0.25 µg/mL (≈ 0.571 µM)
CC[C@@H]([C@H](C)O)n1ncn(-c2ccc(N3CCN(c4ccc(OC[C@@H]5CO[C@@](Cn6cncn6)(c6ccc(F)cc6F)C5)cc4)CC3)cc2)c1=O [POSACONAZOLE] | 0.12 (≈ 0.171 µM) | 0.18 (≈ 0.257 µM) | 0.03 (≈ 0.0428 µM) | 0.25 (≈ 0.357 µM) | 0.41 (≈ 0.585 µM) | 0.33 (≈ 0.471 µM) | 0.625 (≈ 0.892 µM) | 0.1 (≈ 0.143 µM) | 0.28 (≈ 0.4 µM) | 0.75 (≈ 1.07 µM) | 0.16 (≈ 0.228 µM) | 0.06 (≈ 0.0856 µM) | 0.56 (≈ 0.799 µM) | 0.25 (≈ 0.357 µM) | 1.16 (≈ 1.66 µM) | 0.4 (≈ 0.571 µM) | 0.29 (≈ 0.414 µM) | 0.33 (≈ 0.471 µM) | 0.5 (≈ 0.713 µM) | 2 (≈ 2.85 µM) | MIC (Aspergillus lentulus [20]): 0.12 µg/mL (≈ 0.171 µM); MIC [21]: 0.5 µg/mL (≈ 0.713 µM); MIC [22]: 0.31 µg/mL (≈ 0.442 µM); MIC (Aspergillus lentulus [23]): 0.25 µg/mL (≈ 0.357 µM); MIC (Aspergillus lentulus [24]): 0.2 µg/mL (≈ 0.285 µM); MIC (Aspergillus lentulus [25]): 0.62 µg/mL (≈ 0.885 µM); MIC (Neosartorya hiratsukae [26]): 0.09 µg/mL (≈ 0.128 µM); MIC (Aspergillus lentulus [27]): 0.25 µg/mL (≈ 0.357 µM); MIC (Neosartorya hiratsukae [28]): 0.045 µg/mL (≈ 0.0642 µM)
C[C@@H]1[C@H](O)[C@@H](C)/C=C/C=C/C=C/C=C/C=C/C=C/C=C/[C@H](O[C@@H]2O[C@H](C)[C@@H](O)[C@H](N)[C@@H]2O)C[C@@H]2O[C@](O)(C[C@@H](O)C[C@@H](O)[C@H](O)CC[C@@H](O)C[C@@H](O)CC(=O)O[C@H]1C)C[C@H](O)[C@H]2C(=O)O [AMPHOTERICIN B] | 1 (≈ 1.08 µM) | 7.33 (≈ 7.93 µM) | 0.25 (≈ 0.271 µM) | 1 (≈ 1.08 µM) | 0.58 (≈ 0.628 µM) | 10.7 (≈ 11.5 µM) | 8 (≈ 8.66 µM) | 0.66 (≈ 0.714 µM) | 7 (≈ 7.58 µM) | 7.25 (≈ 7.85 µM) | 1 (≈ 1.08 µM) | 0.5 (≈ 0.541 µM) | 10 (≈ 10.8 µM) | 0.37 (≈ 0.4 µM) | 16 (≈ 17.3 µM) | 4.5 (≈ 4.87 µM) | 0.25 (≈ 0.271 µM) | 6 (≈ 6.49 µM) | 2.66 (≈ 2.88 µM) | 8.4 (≈ 9.09 µM) | MIC (Aspergillus lentulus [20]): 8 µg/mL (≈ 8.66 µM); MIC [21]: 0.25 µg/mL (≈ 0.271 µM); MIC [22]: 0.17 µg/mL (≈ 0.184 µM); MIC (Aspergillus lentulus [23]): 6 µg/mL (≈ 6.49 µM); MIC (Aspergillus lentulus [24]): 12 µg/mL (≈ 13 µM); MIC (Aspergillus lentulus [25]): 12 µg/mL (≈ 13 µM); MIC (Neosartorya hiratsukae [26]): 0.75 µg/mL (≈ 0.812 µM); MIC (Aspergillus lentulus [27]): 8 µg/mL (≈ 8.66 µM); MIC (Neosartorya hiratsukae [28]): 0.31 µg/mL (≈ 0.335 µM)

From ChEMBL document CHEMBL1255284, “Aspergillus section Fumigati: antifungal susceptibility patterns and sequence-based identification” (2008)
